One assay relates to A549. In words: Cytotoxicity against human A549 cells after 72 hrs by Alamar Blue assay. Particulars: A549, 72 h. Type of assay: functional, cell-based. The essentials:
(§1)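 Cells seeded and grown at 37 °C under 5% CO2 for 24 h, then compounds in DMSO added in duplicate wells. Exposure 72 h at 37 °C, then media replaced with fresh media plus AlamarBlue and fluorescence read. Growth was computed from mean fluorescence at time zero, after 72 h with test substance, and after 72 h with vehicle control. IC50 derived.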
On the technique in general: Alamar Blue is a resazurin reagent that responds to reducing activity.

In a further assay the test system is MCF7. The assay can be described thus: Cytotoxicity against human MCF7 cells after 72 hrs by Alamar Blue assay. To be noted: MCF7, 72 h. Format: functional, cell-based. The method, boiled down: as §1

Our source for the IC50 values is ChEMBL document CHEMBL1137700, “New transition metal ion complexes with benzimidazole-5-carboxylic acid hydrazides with antitumor activity” (Eur J Med Chem, 2009).

By IC50 is commonly meant the concentration needed to halve the response being measured. The low end stands for greater potency, the high end for weaker potency. In the case of `COC(=O)c1cccc2oc(-c3cccc4oc(-c5ccccc5O)nc34)nc12`, the IC50 in the assay with A549 worked out at 2 µM; in the assay on MCF7, 1.4 µM.

Regarding `CC(C)=NNC(=O)c1cc2nc(C)[nH]c2cc1[N+](=O)[O-]`, the IC50 with A549 and in the assay on MCF7 was over 100 µM each time.

On to `CC(C)=NNC(=O)c1ccc2[nH]c(C)nc2c1`, for which the IC50 with A549 and in the assay with MCF7 was over 100 µM throughout.

Turning to `Cc1nc2cc(C(=O)N/N=C\c3c[nH]c4ccccc34)c([N+](=O)[O-])cc2[nH]1`, the IC50 in the assay with A549 and in the assay on MCF7 was over 100 µM in each case.

With `Cc1nc2cc(C(=O)O)ccc2[nH]1`, the IC50 in the assay with A549 and in the assay on MCF7 was over 100 µM in each case.

On to `CCOC(=O)c1ccc2[nH]c(C)nc2c1`, for which the half-maximal inhibitory concentration (IC50) in the assay on A549 is over 100 µM; in the assay on MCF7, 62 µM.

Consider `CCOC(=O)c1cc2nc(C)[nH]c2cc1[N+](=O)[O-]`, for which the IC50 in the assay with A549 and in the assay with MCF7 was over 100 µM each time.

Regarding `Cc1ccc(/C=N\NC(=O)c2cc3nc(C)[nH]c3cc2[N+](=O)[O-])cc1`, the figures for the IC50 in the assay on A549 and with MCF7 were 73 µM and 3 µM, respectively.

Consider `Cc1nc2cc(C(=O)N/N=C\c3ccccn3)c([N+](=O)[O-])cc2[nH]1`, for which the IC50 in the assay with A549 and with MCF7 was over 100 µM in each case.

As to `Cc1nc2cc(C(=O)NN)c([N+](=O)[O-])cc2[nH]1`, the 50% inhibitory concentration (IC50) in the assay on A549 and with MCF7 was over 100 µM throughout.

With `Cc1nc2cc(C(=O)N/N=C\c3ccco3)c([N+](=O)[O-])cc2[nH]1`, the IC50 in the assay with A549 was over 100 µM; in the assay with MCF7, 81 µM.

`Cc1nc2cc(C(=O)N/N=C\c3ccc(C)o3)c([N+](=O)[O-])cc2[nH]1`: the IC50 with A549 and in the assay with MCF7 was over 100 µM each time.

`CCN1CCN(C(=O)N[C@@H](C(=O)N[C@@H]2C(=O)N3C(C(=O)O)=C(CSc4nnnn4C)CS[C@H]23)c2ccc(O)cc2)C(=O)C1=O` [CEFOPERAZONE]: the IC50 in the assay on A549 and with MCF7 was over 100 µM in each case.

On to `CO[C@@]12[C@H](COC(N)=O)C3=C(C(=O)C(C)=C(N)C3=O)N1C[C@@H]1N[C@@H]12` [MITOMYCIN], for which the IC50 in the assay with A549 was found to be 0.4 µM; in the assay with MCF7, 0.2 µM.
